Results taken from ChEMBL document CHEMBL1128501, “Synthesis and biological evaluation of 14-alkoxymorphinans. 11. 3-Hydroxycyprodime and analogues: opioid antagonist profile in comparison to cyprodime” (J Med Chem, 1995).

Tests used:
[1] = target: T1, Mu-type opioid receptor (Cavia porcellus, UniProt P97266); test: Binding affinity was evaluated by measuring the ability to displace [3H]DAMGO radioligand binding from Opioid receptor mu 1 in guinea pig brain membranes; format: cell membranes, Membrane
T1 sequence (P97266 whole entry): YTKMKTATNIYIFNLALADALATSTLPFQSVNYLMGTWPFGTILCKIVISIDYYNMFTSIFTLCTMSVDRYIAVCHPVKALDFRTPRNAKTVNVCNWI
In short: (§1)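 Radioligand displacement in guinea pig brain homogenates in 50 mM Tris-HCl, pH 7.4, for 40 min at 25 °C. Radioligands were [3H]DAMGO for μ, [3H]U69593 for κ and [3H]DPDPE for δ sites. Result given as Ki.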

[2] = target: T2, Kappa-type opioid receptor (Cavia porcellus, UniProt P41144); test: […] binding affinity was evaluated by measuring the ability to displace [3H]U-69593 radioligand binding from Opioid receptor kappa 1 in guinea pig brain membranes; set-up: species or system Membrane; in short: as §1
T2 sequence (P41144 whole entry): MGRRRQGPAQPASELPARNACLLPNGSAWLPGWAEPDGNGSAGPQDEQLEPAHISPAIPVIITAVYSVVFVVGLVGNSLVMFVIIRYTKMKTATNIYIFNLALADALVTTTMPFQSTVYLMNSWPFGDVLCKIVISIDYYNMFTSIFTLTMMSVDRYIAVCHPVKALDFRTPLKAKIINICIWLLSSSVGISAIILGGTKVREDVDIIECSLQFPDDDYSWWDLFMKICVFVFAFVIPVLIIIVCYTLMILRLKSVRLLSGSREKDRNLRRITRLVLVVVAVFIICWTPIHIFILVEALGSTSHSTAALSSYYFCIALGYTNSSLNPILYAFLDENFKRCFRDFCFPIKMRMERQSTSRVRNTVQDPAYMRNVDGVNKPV

[3] = target: Kappa-type opioid receptor (Mus musculus) (UniProt P33534); test: Binding affinity was evaluated by measuring the ability to displace CI977 radioligand binding from Opioid receptor kappa 1 in mouse vas deferens preparation
Kappa-type opioid receptor (Mus musculus), sequence (P33534 whole entry): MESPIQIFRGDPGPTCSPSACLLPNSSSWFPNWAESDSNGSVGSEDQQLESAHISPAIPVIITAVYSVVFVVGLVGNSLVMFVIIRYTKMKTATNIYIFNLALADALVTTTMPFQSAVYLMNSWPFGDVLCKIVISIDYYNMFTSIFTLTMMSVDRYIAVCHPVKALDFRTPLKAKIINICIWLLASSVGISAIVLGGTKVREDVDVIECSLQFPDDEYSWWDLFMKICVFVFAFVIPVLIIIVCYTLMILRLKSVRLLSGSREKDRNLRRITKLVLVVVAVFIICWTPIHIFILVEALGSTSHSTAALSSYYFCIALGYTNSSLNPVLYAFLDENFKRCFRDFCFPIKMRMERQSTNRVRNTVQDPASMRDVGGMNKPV
In short: (§2)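 Electrically stimulated isolated mouse vas deferens. Test compound was given as antagonist against agonist-induced responses: DAMGO for μ, DPDPE for δ, and CI977 or other κ agonists for κ. Ke = [antagonist]/(DR − 1), where DR is the ratio of equiactive agonist concentrations with and without antagonist.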

[4] = target: T1, Mu-type opioid receptor; test: […] binding affinity was evaluated by measuring the ability to displace [3H]DAMGO radioligand binding from Opioid receptor mu 1 in guinea pig brain membranes; set-up: species or system Membrane; in short: as §1
[5] = target: T2, Kappa-type opioid receptor; test: Binding affinity was evaluated by measuring the ability to displace [3H]U-69593 radioligand binding from Opioid receptor kappa 1 in guinea pig brain membranes; format: cell membranes, Membrane; in short: as §1
[6] = target: Delta-type opioid receptor (Mus musculus) (UniProt P32300); test: Binding affinity was evaluated by measuring the ability to displace DPDPE radioligand binding from delta opioid receptor in mouse vas deferens preparation; in short: as §2
Delta-type opioid receptor (Mus musculus), sequence (P32300 whole entry): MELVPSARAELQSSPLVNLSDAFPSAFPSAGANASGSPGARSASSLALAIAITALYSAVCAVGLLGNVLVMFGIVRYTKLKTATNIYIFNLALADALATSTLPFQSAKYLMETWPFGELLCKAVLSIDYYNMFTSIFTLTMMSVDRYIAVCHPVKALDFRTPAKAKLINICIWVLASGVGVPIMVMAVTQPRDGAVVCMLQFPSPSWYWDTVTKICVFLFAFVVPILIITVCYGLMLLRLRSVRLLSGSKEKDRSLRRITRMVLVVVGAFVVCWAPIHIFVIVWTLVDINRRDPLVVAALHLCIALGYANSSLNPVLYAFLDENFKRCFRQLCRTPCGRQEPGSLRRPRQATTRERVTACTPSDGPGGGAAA

[7] = target: Mu-type opioid receptor (Mus musculus) (UniProt P42866); test: Binding affinity was evaluated by measuring the ability to displace [3H]-DAMGO radioligand binding from Opioid receptor mu 1 in mouse vas deferens preparation; in short: as §2
Mu-type opioid receptor (Mus musculus), sequence (P42866 whole entry): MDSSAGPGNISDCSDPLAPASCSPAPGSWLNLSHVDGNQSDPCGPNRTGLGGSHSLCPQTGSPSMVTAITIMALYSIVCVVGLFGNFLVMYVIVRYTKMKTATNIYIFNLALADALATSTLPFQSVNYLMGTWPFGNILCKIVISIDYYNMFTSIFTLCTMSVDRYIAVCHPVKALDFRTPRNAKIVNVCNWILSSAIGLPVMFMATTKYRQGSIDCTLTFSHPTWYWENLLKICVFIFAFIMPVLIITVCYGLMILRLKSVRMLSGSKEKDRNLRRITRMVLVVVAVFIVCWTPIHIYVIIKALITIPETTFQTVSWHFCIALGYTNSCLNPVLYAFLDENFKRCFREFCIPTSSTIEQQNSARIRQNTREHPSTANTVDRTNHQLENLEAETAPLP

[8] = target: Kappa-type opioid receptor (Mus musculus) (UniProt P33534); test: Binding affinity for kappa opioid receptor against agonist (CI977) in mouse vas deferens preparation; in short: as §2
[9] = target: Kappa-type opioid receptor (Mus musculus) (UniProt P33534); test: Binding affinity for kappa opioid receptor against agonist (U-69,593) in mouse vas deferens preparation; in short: as §2
[10] = target: Kappa-type opioid receptor (Mus musculus) (UniProt P33534); test: Binding affinity for kappa opioid receptor against agonist (dynorphine) in mouse vas deferens; format: tissue-based; in short: as §2
[11] = target: Kappa-type opioid receptor (Mus musculus) (UniProt P33534); test: Binding affinity for kappa opioid receptor against agonist (ethylketocyclazocine) in mouse vas deferens; format: tissue-based; in short: as §2
[12] = target: Kappa-type opioid receptor (Mus musculus) (UniProt P33534); test: Binding affinity was evaluated by measuring the ability from displace CI977 radioligand binding to Opioid receptor kappa 1 in mouse vas deferens preparation; in short: as §2
[13] = target: Kappa-type opioid receptor (Cavia porcellus) (UniProt P41144); test: Binding affinity for kappa opioid receptor against agonist (CI977) in guinea pig ileum preparations; format: tissue-based
Kappa-type opioid receptor (Cavia porcellus), sequence (P41144 whole entry): as the sequence (P41144 whole entry) above
In short: (§3)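 Myenteric-plexus longitudinal muscle of guinea pig ileum. Test compound was given as antagonist against κ agonist responses. Ke = [antagonist]/(DR − 1), where DR is the ratio of equiactive agonist concentrations with and without antagonist, from separate determinations.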

[14] = target: Kappa-type opioid receptor (Cavia porcellus) (UniProt P41144); test: Binding affinity for kappa opioid receptor against agonist (U-69,593) in guinea pig ileum preparations; format: tissue-based; in short: as §3
[15] = target: Kappa-type opioid receptor (Cavia porcellus) (UniProt P41144); test: Binding affinity for kappa opioid receptor against agonist (ethylketocyclazocine) in guinea pig ileum preparations; format: tissue-based; in short: as §3
[16] = target: Delta-type opioid receptor (Mus musculus) (UniProt P32300); test: Binding affinity was evaluated by measuring the ability from displace DPDPE radioligand binding from delta opioid receptor in mouse vas deferens preparation; in short: as §2
[17] = target: Kappa-type opioid receptor (Cavia porcellus) (UniProt P41144); test: Binding affinity for kappa opioid receptor against agonist (trifluadom) in guinea pig ileum preparations; format: tissue-based; in short: as §3
[18] = target: Mu-type opioid receptor (Mus musculus) (UniProt P42866); test: […] binding affinity was evaluated by measuring the ability from displace [3H]DAMGO radioligand binding to mu opioid receptor in mouse vas deferens preparation; in short: as §2

SMILES | Ki [1] [nM] | Ki [2] [nM] | Ke [3] [nM] | Ki [4] [nM] | Ki [5] [nM] | Ke [6] [nM] | Ke [7] [nM] | also measured
COc1cccc2c1[C@]13CCN(CC4CC4)[C@H](C2)[C@]1(OC)CCC(=O)C3 [CYPRODIME] | 23.7 | 105 |  |  |  |  |  | 
CCCCOc1c(O)ccc2c1C13CCN(CC4CC4)C(C2)[C@]1(OC)CCC(=O)C3 (stereo not given in full) |  |  | 174 | 10.9 | 13 | > 10000 | 24.9 | 
C=CCN1CCC23CC(=O)CC[C@@]2(OC)C1Cc1ccc(O)c(OC)c13 (stereo not given in full) | 7.29 | 25.4 | 4.67 |  |  | 2270 | 4.6 | 
COc1c(O)ccc2c1C13CCN(CC4CC4)C(C2)[C@]1(O)CCC(=O)C3 (stereo not given in full) |  |  | 243 | 54.4 | 23 | 8920 | 93.8 | 
COc1c(O)ccc2c1C13CCN(CC4CC4)C(C2)[C@]1(OC)CCC(=O)C3 (stereo not given in full) | 6.15 |  |  |  | 4.18 |  |  | Ke [8]: 368 nM; Ke [9]: 354 nM; Ke [10]: 450 nM; Ke [11]: 910 nM; Ke [12]: 368 nM; Ke [13]: 284 nM; Ke [14]: 97.5 nM; Ke [15]: 3.95 nM; Ke [16]: 316 nM; Ke [17]: 1010 nM; Ke [18]: 5.62 nM
CCO[C@@]12CCC(=O)CC13CCN(CC1CC1)C2Cc1ccc(O)c(OC)c13 (stereo not given in full) | 1.42 | 5.46 | 233 |  |  | 106 | 2.92 | 
